Reference: ChEMBL document CHEMBL1149444, “Discovery of imidazo[1,2-b][1,2,4]triazines as GABA(A) alpha2/3 subtype selective agonists for the treatment of anxiety” (J Med Chem, 2006)
Calls of active or inactive are those of the source. The rule behind the calls is not given here.

Columns and labels:
[1] = target: GABA-A receptor; anion channel (Rattus norvegicus) (UniProt O09028+P15431+P18506+P18508+P19969+P20236+P23574+P23576+P28471+P28473+P30191+P62813+P63079+P63138+Q91ZM7+Q9ES14); assay: Receptor occupancy by displacement of [3H]Ro 15-1788 binding from central Benzodiazepine receptor in rat at 0.3 mg/kg, po; assay type: organism-based; parameters: dose 0.3 mg/kg
Method in brief: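 Central benzodiazepine receptor occupancy in rat after oral dosing, measured by displacement of [3H]Ro15-1788 binding. Plasma concentration was measured at the dose giving 50% occupancy.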

[2] = Volume of distribution in rhesus at 1 mg/kg, iv or 1 mg/kg, po; assay type: ADME, organism-based, Macaca mulatta; conditions: rhesus monkey, in vivo, read-out: Vdss
Method in brief: (§1)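 Pharmacokinetics in rat, dog or rhesus after 1 mg/kg iv and 1 mg/kg po dosing. Plasma clearance (mL/min/kg), half-life (h), volume of distribution (L/kg) and oral bioavailability (%) were derived.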

[3] = target: T1, GABA-A receptor; alpha-2/beta-3/gamma-2 (Homo sapiens, UniProt P18507+P28472+P47869); assay: Displacement of [3H] Ro15-1788 from recombinant human GABAA alpha2 receptor plus beta-3-gamma-2 expressed in L(tk-) cells; assay type: cell-based
T1 sequence (P18507 whole entry): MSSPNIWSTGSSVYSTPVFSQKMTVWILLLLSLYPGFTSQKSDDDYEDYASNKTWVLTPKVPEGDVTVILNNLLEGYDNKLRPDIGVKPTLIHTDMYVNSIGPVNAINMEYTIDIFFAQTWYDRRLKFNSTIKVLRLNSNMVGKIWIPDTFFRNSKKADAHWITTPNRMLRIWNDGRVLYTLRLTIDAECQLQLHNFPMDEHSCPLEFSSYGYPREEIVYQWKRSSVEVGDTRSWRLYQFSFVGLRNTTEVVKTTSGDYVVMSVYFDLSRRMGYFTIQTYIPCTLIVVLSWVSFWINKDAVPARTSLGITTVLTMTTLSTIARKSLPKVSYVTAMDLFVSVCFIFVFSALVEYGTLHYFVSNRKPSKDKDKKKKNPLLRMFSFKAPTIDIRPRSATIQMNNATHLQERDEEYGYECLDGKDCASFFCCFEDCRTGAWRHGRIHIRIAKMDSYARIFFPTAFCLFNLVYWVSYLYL
T1 sequence (P28472 whole entry): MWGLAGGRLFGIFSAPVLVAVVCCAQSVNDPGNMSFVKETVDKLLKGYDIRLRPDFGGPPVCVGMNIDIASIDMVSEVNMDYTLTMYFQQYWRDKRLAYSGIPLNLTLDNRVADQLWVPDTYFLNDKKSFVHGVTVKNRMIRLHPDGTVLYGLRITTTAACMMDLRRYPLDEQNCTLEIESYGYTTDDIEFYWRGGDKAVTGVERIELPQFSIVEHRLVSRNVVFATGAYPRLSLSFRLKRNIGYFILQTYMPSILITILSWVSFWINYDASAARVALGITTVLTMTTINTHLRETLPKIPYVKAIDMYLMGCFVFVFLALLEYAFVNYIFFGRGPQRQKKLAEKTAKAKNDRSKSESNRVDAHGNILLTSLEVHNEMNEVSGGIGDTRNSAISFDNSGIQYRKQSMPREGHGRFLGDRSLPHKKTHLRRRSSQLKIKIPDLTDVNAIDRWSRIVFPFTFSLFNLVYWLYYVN
T1 sequence (P47869 whole entry): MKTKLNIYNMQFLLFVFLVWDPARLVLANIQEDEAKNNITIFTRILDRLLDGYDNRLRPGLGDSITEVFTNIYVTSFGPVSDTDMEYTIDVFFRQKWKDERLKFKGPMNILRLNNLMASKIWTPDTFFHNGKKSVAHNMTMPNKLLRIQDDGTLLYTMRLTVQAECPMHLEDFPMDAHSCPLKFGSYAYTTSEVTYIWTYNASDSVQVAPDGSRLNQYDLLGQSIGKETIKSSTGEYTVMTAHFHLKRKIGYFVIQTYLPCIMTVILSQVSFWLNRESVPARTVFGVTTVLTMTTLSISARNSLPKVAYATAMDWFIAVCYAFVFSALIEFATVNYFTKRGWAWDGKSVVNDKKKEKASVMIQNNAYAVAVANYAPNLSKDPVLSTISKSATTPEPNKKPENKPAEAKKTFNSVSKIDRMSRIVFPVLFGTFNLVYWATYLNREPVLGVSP

[4] = Oral bioavailability in dog at 1 mg/kg, iv or 1 mg/kg, po; assay type: ADME, organism-based, Canis lupus familiaris; conditions: in vivo; method in brief: as §1
[5] = Volume of distribution in dog at 1 mg/kg, iv or 1 mg/kg, po; assay type: ADME, organism-based, Canis lupus familiaris; conditions: in vivo, read-out: Vdss; method in brief: as §1
[6] = Oral bioavailability in rhesus at 1 mg/kg, iv or 1 mg/kg, po; assay type: ADME, organism-based, Macaca mulatta; conditions: rhesus monkey, in vivo; method in brief: as §1
[7] = Half life in rat at 1 mg/kg, […] 1 mg/kg, po; assay type: ADME, organism-based; conditions: in vivo
Method in brief: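 Rat pharmacokinetics after dosing at 1 mg/kg iv and 1 mg/kg po. Plasma clearance in mL/min/kg, half-life in h and volume of distribution in L/kg.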

[8] = target: T2, GABA-A receptor; alpha-1/beta-3/gamma-2 (Homo sapiens, UniProt P14867+P18507+P28472); assay: Displacement of [3H]Ro 15-1788 from recombinant human GABAA alpha-1 receptor plus beta3gamma2 expressed in L(tk-) cells; assay type: cell-based
T2 sequence (P14867 whole entry): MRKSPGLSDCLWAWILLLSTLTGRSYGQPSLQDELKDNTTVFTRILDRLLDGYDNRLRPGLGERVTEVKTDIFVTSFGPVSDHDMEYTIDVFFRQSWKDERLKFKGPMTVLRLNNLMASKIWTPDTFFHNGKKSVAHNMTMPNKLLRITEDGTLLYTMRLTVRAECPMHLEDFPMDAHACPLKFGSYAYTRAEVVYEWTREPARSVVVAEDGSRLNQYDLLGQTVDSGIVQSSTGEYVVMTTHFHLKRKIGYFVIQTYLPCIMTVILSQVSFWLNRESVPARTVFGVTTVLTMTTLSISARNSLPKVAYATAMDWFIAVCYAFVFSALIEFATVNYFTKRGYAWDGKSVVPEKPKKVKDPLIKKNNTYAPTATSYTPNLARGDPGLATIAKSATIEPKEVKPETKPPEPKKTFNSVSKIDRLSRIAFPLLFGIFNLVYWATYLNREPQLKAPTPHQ
T2 sequence (P18507 whole entry): T1 sequence (P18507 whole entry)
T2 sequence (P28472 whole entry): T1 sequence (P28472 whole entry)

[9] = test system: Mus musculus; assay: Impairment in mouse rotarod assay upto 10 mg/kg, po; assay type: functional, organism-based; parameters: dose 10 mg/kg
Method in brief: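 Mouse rotarod test for sedation or myorelaxation after oral dosing up to 10 mg/kg. n = 8 per group. Significance versus vehicle at p < 0.05.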

[10] = target: GABA-A receptor; alpha-1/beta-3/gamma-2 (Homo sapiens) (UniProt P14867+P18507+P28472); assay: Efficacy against recombinant human GABAA alpha1 receptor plus beta3gamma2 expressed in L(tk-) cells by whole cell patch clamp method relative to chlordiazepoxide; assay type: functional, cell-based
Method in brief: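 Whole-cell patch clamp on L(tk-) cells stably expressing the receptor (alpha plus beta3gamma2). GABA applied at an EC20-equivalent concentration. Modulation of the current measured with increasing test concentrations. Efficacy expressed relative to the maximal chlordiazepoxide response (set at 1.00) or as a percentage.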

SMILES: CC(C)(O)c1cnn2c(-c3ccc(F)c(-c4c(F)cccc4C#N)c3)cnc2n1
- Activity [1]: 50%
- Vd [2]: 2.1 L/kg
- Ki [3]: 1.8 nM
- bioavailability [4]: 22%
- Vd [5]: 1.9 L/kg
- bioavailability [6]: 29%
- half-life [7]: 11 h
- Ki [8]: 0.73 nM
- Activity [9]: inactive
- Efficacy [10]: 3%
